Data published in ChEMBL document CHEMBL1764970, “New glucocerebrosidase inhibitors by exploration of chemical diversity of N-substituted aminocyclitols using click chemistry and in situ screening” (J Med Chem, 2011).

Tests used:
[1] = molecular target: T1, Lysosomal acid glucosylceramidase (Homo sapiens) (UniProt P04062); assay: Enzyme stabilization ratio of recombinant glucocerebrosidase activity at 48 degC to at 37 degC at 100 uM after 60 mins
T1 sequence (whole entry): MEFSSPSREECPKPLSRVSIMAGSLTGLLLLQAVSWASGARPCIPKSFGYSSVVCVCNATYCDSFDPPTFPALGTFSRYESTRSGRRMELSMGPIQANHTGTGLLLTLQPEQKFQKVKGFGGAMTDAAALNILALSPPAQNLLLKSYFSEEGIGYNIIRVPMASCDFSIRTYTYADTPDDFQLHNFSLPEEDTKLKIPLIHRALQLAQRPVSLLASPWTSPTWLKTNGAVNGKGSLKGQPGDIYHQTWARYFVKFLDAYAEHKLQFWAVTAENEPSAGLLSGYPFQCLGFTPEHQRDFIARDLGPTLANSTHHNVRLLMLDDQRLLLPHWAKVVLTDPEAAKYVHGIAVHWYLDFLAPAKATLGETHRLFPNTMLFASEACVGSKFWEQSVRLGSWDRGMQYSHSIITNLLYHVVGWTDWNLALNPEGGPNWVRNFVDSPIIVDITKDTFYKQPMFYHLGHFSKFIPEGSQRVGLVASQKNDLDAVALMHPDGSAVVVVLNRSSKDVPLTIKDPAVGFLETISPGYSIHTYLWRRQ

[2] = molecular target: Oligo-1,6-glucosidase IMA1 (Saccharomyces cerevisiae S288c, UniProt P53051); assay: Inhibition of yeast alpha-glucosidase
[3] = molecular target: Probable alpha-glucosidase Os06g0675700 (Oryza sativa Japonica Group, UniProt Q653V7); assay: Inhibition of rice alpha-glucosidase
Alpha-galactosidase = Alpha-galactosidase (Coffea arabica, UniProt Q42656); assay: Inhibition of alpha-galactosidase from coffee beans
[4] = Cytotoxicity against human wild type fibroblasts at up to 300 uM after 24 hrs by MTT assay; type: cell-based; conditions: fibroblast
Beta-galactosidase = molecular target: T2, Beta-galactosidase (Bos taurus, UniProt Q58D55); assay: Inhibition of bovine liver beta-galactosidase
T2 sequence (Q58D55 whole entry): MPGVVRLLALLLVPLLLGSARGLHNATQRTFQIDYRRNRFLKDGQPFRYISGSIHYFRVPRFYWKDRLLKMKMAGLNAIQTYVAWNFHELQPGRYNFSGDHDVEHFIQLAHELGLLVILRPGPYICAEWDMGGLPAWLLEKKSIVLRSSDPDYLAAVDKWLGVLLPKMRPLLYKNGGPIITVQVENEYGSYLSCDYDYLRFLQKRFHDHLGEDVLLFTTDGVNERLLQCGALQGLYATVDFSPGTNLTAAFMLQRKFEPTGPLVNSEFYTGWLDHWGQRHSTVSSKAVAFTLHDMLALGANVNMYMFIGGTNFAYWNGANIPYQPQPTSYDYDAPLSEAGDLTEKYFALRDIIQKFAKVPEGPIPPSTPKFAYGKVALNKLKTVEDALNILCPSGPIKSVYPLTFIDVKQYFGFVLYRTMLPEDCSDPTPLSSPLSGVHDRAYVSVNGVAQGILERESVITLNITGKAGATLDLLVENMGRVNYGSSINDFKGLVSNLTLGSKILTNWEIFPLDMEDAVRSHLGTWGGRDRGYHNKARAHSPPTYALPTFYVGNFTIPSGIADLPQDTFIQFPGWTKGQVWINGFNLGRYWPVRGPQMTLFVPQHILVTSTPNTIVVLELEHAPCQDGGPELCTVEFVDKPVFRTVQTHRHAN

[5] = molecular target: T3, Lysosomal acid glucosylceramidase (Homo sapiens, UniProt P04062); assay: Inhibition of recombinant glucocerebrosidase in McIlvaine buffer at pH 5.2 after 10 mins by fluorometric analysis
T3 sequence (P04062 whole entry): T1 sequence (whole entry)
Summary of the method: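 Imiglucerase in McIlvaine buffer pH 5.2 containing 0.2% (w/v) sodium taurocholate and 0.1% (v/v) Triton X-100. Enzyme pre-incubated 30 min at 37 °C with inhibitor. Then 4 mM 4-methylumbelliferyl β-D-glucopyranoside (substrate solution), 10 min at 37 °C. Stop with 100 mM glycine/NaOH pH 10.6, fluorescence ex 355/em 460 nm. IC50 from % activity vs log[I], at least five concentrations.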

[6] = molecular target: T3, Lysosomal acid glucosylceramidase; assay: Inhibition of recombinant glucocerebrosidase in McIlvaine buffer at pH 7.4 after 10 mins by fluorometric analysis
[7] = molecular target: T4, Ceramide glucosyltransferase (Homo sapiens) (UniProt Q16739); assay: Inhibition of glucosylceramide synthase in human A549 cells at 250 uM after 35 mins by fluorometric analysis; type: cell-based
T4 sequence (whole entry): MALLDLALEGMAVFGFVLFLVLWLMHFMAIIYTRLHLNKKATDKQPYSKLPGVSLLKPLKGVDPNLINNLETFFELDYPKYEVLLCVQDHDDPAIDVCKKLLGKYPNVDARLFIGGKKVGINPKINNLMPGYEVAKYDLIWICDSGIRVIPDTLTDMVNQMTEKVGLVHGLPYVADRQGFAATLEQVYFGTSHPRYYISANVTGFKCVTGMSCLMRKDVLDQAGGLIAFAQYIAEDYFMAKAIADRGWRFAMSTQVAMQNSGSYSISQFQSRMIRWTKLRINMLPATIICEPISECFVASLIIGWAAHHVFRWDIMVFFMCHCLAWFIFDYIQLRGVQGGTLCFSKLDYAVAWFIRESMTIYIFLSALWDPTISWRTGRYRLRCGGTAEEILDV

[8] = molecular target: T3, Lysosomal acid glucosylceramidase; assay: Competitive inhibition of recombinant glucocerebrosidase
[9] = molecular target: T1, Lysosomal acid glucosylceramidase (Homo sapiens); assay: Inhibition of glucocerebrosidase in human intact fibroblasts at 50 uM after 24 hrs by fluorometric analysis
Summary of the method: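 Fibroblasts grown in MEM with 15% inactivated FCS, 37 °C, 5% CO2, passages 14–30. Plated in DMEM with aminocyclitol (50 μM final, from DMSO) for 24 h, washed with PBS. GCase assayed with 1 h incubation at 37 °C, stopped with 100 mM glycine-NaOH pH 10.6, fluorescence 355/460 nm. Untreated and treated cells in quadruplicate.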

Sequence of Probable alpha-glucosidase Os06g0675700 (Q653V7 whole entry): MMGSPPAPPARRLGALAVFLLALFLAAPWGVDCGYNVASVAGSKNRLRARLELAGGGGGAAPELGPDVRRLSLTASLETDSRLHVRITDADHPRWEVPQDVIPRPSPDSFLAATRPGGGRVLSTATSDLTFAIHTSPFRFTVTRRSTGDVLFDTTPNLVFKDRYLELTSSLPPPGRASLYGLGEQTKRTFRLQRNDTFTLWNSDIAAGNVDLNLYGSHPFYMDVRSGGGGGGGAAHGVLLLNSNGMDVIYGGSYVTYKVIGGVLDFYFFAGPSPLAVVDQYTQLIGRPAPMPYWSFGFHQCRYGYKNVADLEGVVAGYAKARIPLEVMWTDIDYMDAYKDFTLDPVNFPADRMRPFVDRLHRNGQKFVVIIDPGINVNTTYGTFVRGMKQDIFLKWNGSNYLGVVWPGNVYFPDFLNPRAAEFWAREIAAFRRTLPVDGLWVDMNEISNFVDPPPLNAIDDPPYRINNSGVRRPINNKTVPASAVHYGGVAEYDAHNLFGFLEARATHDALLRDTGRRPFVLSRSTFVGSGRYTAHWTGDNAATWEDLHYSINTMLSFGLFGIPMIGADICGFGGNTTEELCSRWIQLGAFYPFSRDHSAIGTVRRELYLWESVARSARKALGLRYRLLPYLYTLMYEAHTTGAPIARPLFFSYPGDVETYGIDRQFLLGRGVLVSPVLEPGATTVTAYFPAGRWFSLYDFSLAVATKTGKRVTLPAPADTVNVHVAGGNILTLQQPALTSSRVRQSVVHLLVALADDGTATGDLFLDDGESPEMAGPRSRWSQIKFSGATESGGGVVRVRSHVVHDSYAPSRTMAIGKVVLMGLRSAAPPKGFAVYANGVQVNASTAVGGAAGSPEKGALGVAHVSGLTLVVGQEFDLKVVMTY
Sequence of Alpha-galactosidase (Q42656 whole entry): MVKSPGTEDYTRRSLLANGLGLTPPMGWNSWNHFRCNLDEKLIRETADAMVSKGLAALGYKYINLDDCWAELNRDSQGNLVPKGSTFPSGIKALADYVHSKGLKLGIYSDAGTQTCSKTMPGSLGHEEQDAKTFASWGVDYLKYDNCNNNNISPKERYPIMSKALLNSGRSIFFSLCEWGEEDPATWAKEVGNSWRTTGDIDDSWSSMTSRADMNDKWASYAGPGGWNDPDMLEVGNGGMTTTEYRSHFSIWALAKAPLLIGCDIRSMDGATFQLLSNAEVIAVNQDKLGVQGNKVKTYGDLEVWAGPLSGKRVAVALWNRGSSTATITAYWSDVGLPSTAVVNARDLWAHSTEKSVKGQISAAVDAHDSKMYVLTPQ
Sequence of Oligo-1,6-glucosidase IMA1 (P53051 whole entry): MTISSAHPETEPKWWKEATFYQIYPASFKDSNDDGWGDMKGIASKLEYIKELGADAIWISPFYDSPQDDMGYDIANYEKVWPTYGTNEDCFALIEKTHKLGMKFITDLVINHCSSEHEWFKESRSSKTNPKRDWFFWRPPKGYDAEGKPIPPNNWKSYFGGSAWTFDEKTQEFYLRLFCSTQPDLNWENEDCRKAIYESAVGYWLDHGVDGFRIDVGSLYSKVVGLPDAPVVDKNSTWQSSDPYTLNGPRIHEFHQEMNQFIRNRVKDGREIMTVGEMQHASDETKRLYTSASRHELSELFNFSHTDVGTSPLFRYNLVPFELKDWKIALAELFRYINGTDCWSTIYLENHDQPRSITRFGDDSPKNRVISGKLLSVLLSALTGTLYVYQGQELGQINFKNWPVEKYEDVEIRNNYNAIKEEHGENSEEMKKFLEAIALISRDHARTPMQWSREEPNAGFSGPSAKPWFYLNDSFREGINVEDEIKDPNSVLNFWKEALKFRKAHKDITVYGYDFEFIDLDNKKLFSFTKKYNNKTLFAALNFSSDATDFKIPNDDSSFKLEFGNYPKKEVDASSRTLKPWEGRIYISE

IC50 [2] [µM]	IC50 [3] [µM]	IC50 (Alpha-galactosidase) [µM]	IC50 (Beta-galactosidase) [µM]	IC50 [5] [µM]	Structure (SMILES)	Activity [4]	also measured
> 100	> 100	> 100	> 100	2.25	CCCCCCCCn1cc(CN[C@H]2[C@H](O)[C@@H](O)[C@H](O)[C@@H](O)[C@@H]2O)nn1	Non-toxic	–
–	–	–	–	114	Cn1nnc2ccc(Cn3cc(CN[C@H]4[C@H](O)[C@@H](O)[C@H](O)[C@@H](O)[C@@H]4O)nn3)cc21	–	–
–	–	–	–	181	CCCCOCCCOCCCn1cc(CN[C@H]2[C@H](O)[C@@H](O)[C@H](O)[C@@H](O)[C@@H]2O)nn1	–	–
–	–	–	–	453	COCCCOCCCOCCCn1cc(CN[C@H]2[C@H](O)[C@@H](O)[C@H](O)[C@@H](O)[C@@H]2O)nn1	–	–
–	–	–	–	44.5	CSCCCn1cc(CN[C@H]2[C@H](O)[C@@H](O)[C@H](O)[C@@H](O)[C@@H]2O)nn1	–	–
–	–	–	–	30.9	O[C@@H]1[C@@H](O)[C@H](O)[C@@H](NCc2cn(Cc3ccc(CN4CCCCC4)cc3)nn2)[C@H](O)[C@H]1O	–	–
> 100	> 100	> 100	> 100	–	CCCCCCCCCN1C[C@H](O)[C@@H](O)[C@H](O)[C@H]1CO	Non-toxic	–
> 100	> 100	> 100	> 100	1.5	O[C@@H]1[C@@H](O)[C@H](O)[C@@H](NCc2cn(CCCCC3CCCCC3)nn2)[C@H](O)[C@H]1O	Non-toxic	IC50 [6]: 0.3 µM; inhibition [7]: 8%; Ratio [1]: 7.5; Ki [8]: 0.29 µM; inhibition [9]: 30%
–	–	–	–	5.8	OCCCCCCCn1cc(CN[C@H]2[C@H](O)[C@@H](O)[C@H](O)[C@@H](O)[C@@H]2O)nn1	–	–

More lines, now with the values behind:

Structure (SMILES)	IC50 [2] [µM]	IC50 [3] [µM]	IC50 (Alpha-galactosidase) [µM]	IC50 (Beta-galactosidase) [µM]	IC50 [5] [µM]	Activity [4]	also measured
CCCCCCCCCCN[C@H]1[C@H](O)[C@@H](O)[C@H](O)[C@@H](O)[C@@H]1O	> 100	> 100	> 100	> 100	–	Non-toxic	Ratio [1]: 4.9
O[C@@H]1[C@@H](O)[C@H](O)[C@@H](NCc2cn(CCCC3CCCCC3)nn2)[C@H](O)[C@H]1O	–	–	–	–	4.32	–	–
O[C@@H]1[C@@H](O)[C@H](O)[C@@H](NCc2cn(Cc3cccc(I)c3)nn2)[C@H](O)[C@H]1O	–	–	–	–	10.3	–	–
O[C@@H]1[C@@H](O)[C@H](O)[C@@H](NCc2cn(C3CSCCCSC3)nn2)[C@H](O)[C@H]1O	–	–	–	–	35.9	–	–
O[C@@H]1[C@@H](O)[C@H](O)[C@@H](NCc2cn(CCCCCOCc3ccccc3)nn2)[C@H](O)[C@H]1O	–	–	–	–	10	–	–
OCCCCCCCCCCn1cc(CN[C@H]2[C@H](O)[C@@H](O)[C@H](O)[C@@H](O)[C@@H]2O)nn1	> 100	> 100	> 100	43	2.19	Non-toxic	IC50 [6]: 1.3 µM; inhibition [7]: 28%; Ratio [1]: 6.9; Ki [8]: 0.89 µM; inhibition [9]: 28%
CN1CCN(Cc2cccc(Cn3cc(CN[C@H]4[C@H](O)[C@@H](O)[C@H](O)[C@@H](O)[C@@H]4O)nn3)c2)CC1	–	–	–	–	66.5	–	–
CCCCc1ncc(Cn2cc(CN[C@H]3[C@H](O)[C@@H](O)[C@H](O)[C@@H](O)[C@@H]3O)nn2)[nH]1	–	–	–	–	237	–	–
COCCCOCCCn1cc(CN[C@H]2[C@H](O)[C@@H](O)[C@H](O)[C@@H](O)[C@@H]2O)nn1	–	–	–	–	466	–	–
CCCCCCCCCCCn1cc(CN[C@H]2[C@H](O)[C@@H](O)[C@H](O)[C@@H](O)[C@@H]2O)nn1	> 100	> 100	> 100	> 100	0.06	Non-toxic	IC50 [6]: 0.1 µM; inhibition [7]: 29%; Ratio [1]: 30.5; Ki [8]: 0.05 µM; inhibition [9]: 97%
CC(C)(CO)Cn1cc(CN[C@H]2[C@H](O)[C@@H](O)[C@H](O)[C@@H](O)[C@@H]2O)nn1	–	–	–	–	134	–	–
CC(C)(C)OCCCOCCCn1cc(CN[C@H]2[C@H](O)[C@@H](O)[C@H](O)[C@@H](O)[C@@H]2O)nn1	–	–	–	–	325	–	–
O[C@@H]1[C@@H](O)[C@H](O)[C@@H](NCc2cn(Cc3cc(OCc4ccccc4)cc(OCc4ccccc4)c3)nn2)[C@H](O)[C@H]1O	> 100	> 100	> 100	> 100	0.05	Non-toxic	IC50 [6]: 0.06 µM; inhibition [7]: 9%; Ratio [1]: 31.2; Ki [8]: 0.05 µM; inhibition [9]: 93%
CCCCCCCCCCn1cc(CN[C@H]2[C@H](O)[C@@H](O)[C@H](O)[C@@H](O)[C@@H]2O)nn1	> 100	> 100	> 100	> 100	0.15	Non-toxic	–
O[C@@H]1[C@@H](O)[C@H](O)[C@@H](NCc2cn(CCCc3nc4ccc(C(F)(F)F)cc4[nH]3)nn2)[C@H](O)[C@H]1O	–	–	–	–	12.2	–	–
O[C@@H]1[C@@H](O)[C@H](O)[C@@H](NCc2cn(Cc3cc4nsnc4cc3Cl)nn2)[C@H](O)[C@H]1O	–	–	–	–	17.3	–	–
